CHOP UPR activ: activators of apoptotic arm of unfolded protein response (CHOP); CHO-CHOP luciferase reporter, UPR activation, luminescence; percent of tunicamycin response over DMSO baseline; activation, % at 10 µM; actives 0.34% (n = 330,000); AID 449763;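 active = at 10 µM dose, activation of 40% or more, normalized to positive control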
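assay system = CHO CHOP reporter cells | amount = 500 CHO-CHOP cells per well | buffer or medium = F12 with 10% FBS | incubation = 16-18 h cell attachment, then 6 h compound exposure, 37 °C | detection = luminescence read with Steady-Glo | read-out = percent activation relative to tunicamycin control | controls = tunicamycin high control, DMSO low control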
UPR XBP1 act: activators of adaptive arm of unfolded protein response (XBP1); CHO-XBP1 luciferase reporter, IRE1-XBP1 UPR activation, luminescence; percent of tunicamycin response, DMSO as zero; actives 0.33% (n = 330,000); activation, % at 20 µM;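 active = versus positive control, 20 µM dose yields 30% or more activation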
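Signal: luciferase luminescence; Assay system: CHO-XBP1 luciferase reporter cells; Amount: one thousand reporter cells per well; Dosing: 20 µM single concentration, DMSO 1%; Benchmarks: high control tunicamycin 10 µg/mL final, low control DMSO vehicle only; Schedule: 6 h compound exposure at 37 °C, 5% CO2; Evaluation: percent activation relative to tunicamycin reference.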
Bfl-1 A1 inh: inhibitors of the anti-apoptotic protein A1, read as caspase activation; MEF A1-2A-BIM cells, Caspase-Glo 3/7 luminescence, 3 h; percent of clofoctol response, vehicle zero; AID 2462; caspase activation, % (concentration not given with the values); actives 0.066% (n = 330,000);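 active = over half of replicate activation scores above 10%, or exactly half above 10 with the replicate mean above 10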
CHOP inh: CHOP inhibition in unfolded protein response. AID 2732. CHO-K1 CHOP-promoter luciferase, tunicamycin-induced, 15-18 h. inhibition, % at 10 µM. actives 3.8% (n = 220,000);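 active = compounds that reduced the stress-induced luciferase reporter signal by more than about 70% of percent inhibition, limit read from the data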
Large screens that a line does not name were inactive. The full list was thinned out, with hits kept by preference.

CC(=O)Nc1ccc(NC(=O)Nc2cccc(Cl)c2)cc1	none (no result: CHOP inh)
O=C1c2cccc(OCc3ccc(F)cc3)c2CCN1Cc1ccc(F)cc1	CHOP inh 85
CSc1nc(-c2ccco2)nn1C(=O)c1ccc(C)cc1	CHOP inh 80
CCOc1ccc(S(=O)(=O)N(CC(=O)Nc2cc(C)on2)Cc2ccccc2Cl)cc1	CHOP inh 73
CCCOc1ccc(-c2c(C(=O)N/N=C(\C)COc3ccccc3)nnn2-c2nonc2N)cc1	none (no result: CHOP inh)
O=C1c2oc3ccccc3c(=O)c2C(c2cccs2)N1CCCN1CCOCC1 (stereo not drawn)	CHOP inh 80
NC(=O)c1ccccc1NC(=O)NC1CCCCC1	none
Cc1cc(C)n2nc(SC(C)C(=O)N(C)c3ccccc3)nc2n1 (stereo not drawn)	none (no result: CHOP inh)
Clc1ccc(Cn2ncc3c(N4CCCCC4)ncnc32)cc1	none
CN(C)S(=O)(=O)c1cccc(NC(=O)COc2cccc3ccccc23)c1	none (no result: Bfl-1 A1 inh, CHOP inh)
C=CCn1c(SCc2nc3cc(C(=O)OC)ccc3c(=O)[nH]2)nc2sc(CC)cc2c1=O	CHOP inh 72.0
Fc1ccc(-c2nnc(NC3=NCCCCC3)o2)cc1	CHOP inh 75
Cc1ccc(NC(=O)Nc2ccc(Cl)cc2)c(Br)c1	CHOP inh 86.0
Nc1ccc(-c2nc3c(Cl)cc(N)cc3[nH]2)cc1	CHOP inh 88
Cn1c2ccccc2c(=O)c2c(=O)n(Cc3ccco3)c(-c3ccc(C(C)(C)C)cc3)nc21	CHOP inh 89
Cc1cc(=O)n2c(C(=O)Nc3ccc(C(=O)OC(C)C)cc3)c(C(=O)Nc3ccccc3)sc2n1	CHOP inh 96
Cc1ccc(S(=O)(=O)Nc2ccc(O)c3cccnc23)cc1	none (no result: CHOP inh)
O=C(NCc1ccco1)c1cc2cc3ccc(Cl)cc3nc2o1	CHOP inh 80
Nc1ccccc1Nc1cc(-c2cccc(Cl)c2)nn1-c1ccccc1	CHOP inh 86
Cc1cccc(C)c1NC(=O)c1sccc1SCc1cccc(C(F)(F)F)c1	CHOP inh 82
Cc1ccc(-c2nc(N)sc2-c2ccccc2)cc1C	CHOP inh 87
O=c1cc(Nc2ccc3c(c2)OCCO3)[nH]c(=O)n1-c1ccc(Br)cc1	none
COC(=O)Nc1nnc(-c2ccco2)s1	none
CCN(CC)C(C)C(=O)N1c2ccccc2Sc2ccccc21 (stereo not drawn)	none (no result: CHOP UPR activ, UPR XBP1 act, Bfl-1 A1 inh)
O=C(Nc1ccccc1)Nc1cccc(Cl)c1	CHOP inh 95
O=C(N/N=C/c1cc(Br)ccc1O)c1ccncc1	none
S=C(NCCC(c1ccccc1)c1ccccc1)Nc1cccc(Cl)c1	CHOP inh 94
O=C(Nc1ccc(Cl)cc1)Nc1csc([N+](=O)[O-])c1	CHOP inh 75.7
CCN1CC(C)C(O)(c2ccccc2)CC1C (stereo not drawn)	none
CSc1cccc(NC(=O)C(C)Sc2ccc(C)cc2)c1 (stereo not drawn)	CHOP inh 78
CCOc1ccc(CNc2cccc(SC)c2)cc1	CHOP inh 87
COc1ccc(C(=O)NCCNC(=O)c2ccc(OC)cc2)cc1	none (no result: CHOP inh)
COc1ccc(S(=O)(=O)N(Cc2ccccc2)Cc2nc3ccccc3c(=O)[nH]2)cc1	CHOP inh 72
CCOC(=O)C1CCCN(C(=O)C2c3ccccc3Oc3ccccc32)C1 (stereo not drawn)	CHOP inh 76.3
Cc1cccc(NC(=O)CSc2nc3nc4c(cc3c(=O)n2-c2ccccc2)CCCC4)c1	CHOP inh 80
N#C/C(=C\c1ccc(O)c(O)c1)C(=O)NCCc1ccccc1	CHOP UPR activ 223
CC(C)(C)c1ccc(-c2nc(-c3ccncc3)no2)cc1	CHOP inh 81.9
O=C(NCc1cccnc1)c1ccc(COc2ccc(Cl)cc2)cc1	CHOP inh 71
O=C(NCc1cccnc1)/C(=C\c1ccc(-c2cccc(Cl)c2)o1)S(=O)(=O)c1ccccc1	none (no result: CHOP UPR activ, UPR XBP1 act)
COc1ccc(-c2cc(C(=O)Nc3c(C)nn(Cc4ccccc4)c3C)no2)cc1	CHOP inh 76
O=C1Nc2ccccc2Oc2cc([N+](=O)[O-])ccc21	CHOP inh 74
O=C(NCc1ccco1)c1cc2n(n1)C(C(F)(F)F)CC(c1ccc(Cl)c(Cl)c1)N2 (stereo not drawn)	CHOP inh 88
Cn1c(=O)c2c(nc(Sc3ncnn3CC(=O)NC3CCCCC3)n2C)n(C)c1=O	none
CCNC(=S)N/N=C1\C(=O)c2cccc3cccc1c23	none
Oc1ccc(-c2nccc(-c3ccc(Cl)cc3)n2)cc1	none
Cc1ccc(-c2nnn(CC(=O)N(CC3CCCO3)C(C(=O)NC3CCCC3)c3ccc(F)cc3)n2)o1 (stereo not drawn)	CHOP inh 80.2
COC(=O)c1ccc(-n2ccnc2)cc1	none
COc1ccc(OCC(=O)Nc2ccccc2-c2ccccc2)cc1	none
Cc1cccc(NC(=O)CSc2nc3c([nH]c4ccccc43)c(=O)n2C)c1	CHOP inh 79
Cc1ccc(S(=O)(=O)N(C)c2ccc(OC(C)C(=O)N(C)c3ccccc3)cc2)cc1 (stereo not drawn)	none (no result: Bfl-1 A1 inh, CHOP inh)
Cc1ccc(C(=O)c2no[n+]([O-])c2C(=O)c2ccc(C)cc2)cc1	CHOP inh 82.1
COc1ccc(CCNC(=O)COC(=O)CSc2ccc([N+](=O)[O-])cc2)cc1OC	none (no result: CHOP inh)
Cc1ccc(/C=C/C(=O)N2CCCC(C)C2)cc1 (stereo not drawn)	none
O=C(Nc1ccc(Cl)cc1)Nc1cccc(C(=O)O)c1	CHOP inh 79
Cc1onc(-c2c(Cl)cccc2Cl)c1C(=O)Nc1nccs1	none (no result: CHOP inh)
NS(=O)(=O)c1ccc(CCNC(=O)CCC(=O)c2cccs2)cc1	none (no result: CHOP inh)
CCC1CCCCN1c1nc2c(C=O)c(C)nn2c2ccccc12 (stereo not drawn)	CHOP inh 88.8
C=CCN1CCc2cc(O)c(O)cc2C(c2ccccc2)C1 (stereo not drawn)	CHOP inh 95
CN(C)CCNc1nc2sc3c(c2c(=O)n1CCc1ccccc1)CCCCC3	none
COc1ccc(N(CC(=O)Nc2c(C)n(C)n(-c3ccccc3)c2=O)S(=O)(=O)c2ccc(C)cc2)cc1	none
O=[N+]([O-])c1cccc(S(=O)(=O)Nc2nc3ccccc3nc2Nc2cccc(S(=O)(=O)N3CCCCC3)c2)c1	CHOP inh 82 (no result: CHOP UPR activ, UPR XBP1 act, Bfl-1 A1 inh)
CCN(CC)c1ccc(/C=C/C(=O)C2C(=O)C=C(C)OC2=O)cc1 (stereo not drawn)	Bfl-1 A1 inh inconclusive
O=C(CSc1ncnc2c1cnn2-c1ccc(Cl)cc1)NCc1ccc2c(c1)OCO2	CHOP inh 72.4
O=[N+]([O-])c1ccc(Sc2cccc[n+]2[O-])c2nonc12	CHOP inh 108 (no result: CHOP UPR activ, UPR XBP1 act, Bfl-1 A1 inh)
Cc1ccc(NC(=S)NCc2ccc(Cl)cc2)c(OC(F)F)c1	none (no result: CHOP inh)
N#Cc1c(NCCCO)nc(NCc2ccccc2)c2c1CCN(Cc1ccccc1)C2	CHOP inh 88
C=CCn1c(SCC(=O)c2[nH]c(C)c(C(C)=O)c2C)nnc1-c1ccncc1	none
CC(OC(=O)Cc1ccccc1F)C(=O)Nc1ccc(Cl)cn1 (stereo not drawn)	none (no result: Bfl-1 A1 inh, CHOP inh)

Screening results deposited in PubChem by several laboratories.
